{"data": "Published values collected from several papers", "cell line": "L02", "observed": "cell growth or viability", "note": "Protocols differ between the studies behind these lines."}
{"Structure (SMILES)": "Oc1c(Br)cc(Br)c2cccnc12", "test": "MTT", "conditions": "48 h", "IC50": "> 100 µM"}
{"Structure (SMILES)": "Cc1c(OCC(F)(F)F)ccnc1COc1ccc(NC(=O)Nc2ccc(Cl)c(C(F)(F)F)c2)cc1", "test": "MTT", "conditions": "72 h", "IC50": "> 100 µM"}
{"Structure (SMILES)": "Cc1cc(Oc2ccc(NC(=O)c3sc(-c4ccccn4)nc3C)cc2)c2nncn2n1", "test": "MTT", "IC50": "> 50 µM"}
{"Structure (SMILES)": "COCCCOc1ccnc(COc2ccc(NC(=O)Nc3ccc(Cl)cc3)cc2)c1C", "test": "MTT", "conditions": "72 h", "IC50": "> 100 µM"}
{"Structure (SMILES)": "COc1ccnc(-c2cc(OC)ccn2)c1", "test": "MTT", "conditions": "48 h", "IC50": "> 50 µM"}
{"Structure (SMILES)": "COc1ccc(NC(=O)Nc2ccc(OCc3nccc(OC)c3OC)cc2)cc1", "test": "MTT", "conditions": "72 h", "IC50": "> 100 µM"}
{"Structure (SMILES)": "Cc1cc(Oc2ccc(NC(=O)c3sc(-c4ccncc4)nc3C)cc2)n2ncnc2n1", "test": "MTT", "IC50": "> 50 µM"}
{"Structure (SMILES)": "Oc1c(I)cc(I)c2cccnc12", "test": "MTT", "conditions": "48 h", "IC50": "71 µM"}
{"Structure (SMILES)": "COc1cc(C2Oc3cc([C@H]4Oc5cc(O)cc(O)c5C(=O)[C@@H]4O)ccc3OC2CO)ccc1O (stereo partly shown)", "test": "CCK-8", "conditions": "72 h", "IC50": "> 300 µM"}
{"Structure (SMILES)": "Cc1cc(Oc2ccc(NC(=O)c3cc(-c4cccs4)no3)cc2F)c2nncn2n1", "test": "MTT", "IC50": "> 50 µM"}
